Test results taken from ChEMBL document CHEMBL1133584, “Potent and selective non-peptidic inhibitors of endothelin-converting enzyme-1 with sustained duration of action” (J Med Chem, 2000).

Assays:
Neprilysin = target: T1, Neprilysin (Rattus norvegicus, UniProt P07861); experiment: In vitro inhibition of rat neutral endopeptidase
T1 sequence (P07861 whole entry): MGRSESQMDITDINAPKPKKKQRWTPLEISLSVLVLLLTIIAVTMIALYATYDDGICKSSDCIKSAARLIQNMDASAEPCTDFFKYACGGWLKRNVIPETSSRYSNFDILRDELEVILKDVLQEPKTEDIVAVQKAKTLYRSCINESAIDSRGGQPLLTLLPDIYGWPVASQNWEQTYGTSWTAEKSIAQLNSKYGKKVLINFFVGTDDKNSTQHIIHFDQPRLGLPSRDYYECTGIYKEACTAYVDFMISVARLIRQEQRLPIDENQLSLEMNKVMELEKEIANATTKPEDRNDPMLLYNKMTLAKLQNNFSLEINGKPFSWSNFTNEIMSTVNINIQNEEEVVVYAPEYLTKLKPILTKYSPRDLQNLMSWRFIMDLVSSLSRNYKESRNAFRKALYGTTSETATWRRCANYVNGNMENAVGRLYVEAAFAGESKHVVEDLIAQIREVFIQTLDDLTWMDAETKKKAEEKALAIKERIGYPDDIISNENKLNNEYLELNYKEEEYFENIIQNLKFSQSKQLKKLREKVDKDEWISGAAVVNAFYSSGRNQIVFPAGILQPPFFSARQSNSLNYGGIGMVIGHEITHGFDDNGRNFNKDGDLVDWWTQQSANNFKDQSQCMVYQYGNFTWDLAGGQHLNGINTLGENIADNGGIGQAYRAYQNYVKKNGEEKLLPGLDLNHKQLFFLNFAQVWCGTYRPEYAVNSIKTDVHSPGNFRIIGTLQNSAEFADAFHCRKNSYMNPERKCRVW

[1] = target: T2, Endothelin-converting enzyme 1 (Homo sapiens) (UniProt P42892); experiment: Inhibition of Endothelin-converting enzyme 1 activity at a concentration of 1 uM
T2 sequence (whole entry): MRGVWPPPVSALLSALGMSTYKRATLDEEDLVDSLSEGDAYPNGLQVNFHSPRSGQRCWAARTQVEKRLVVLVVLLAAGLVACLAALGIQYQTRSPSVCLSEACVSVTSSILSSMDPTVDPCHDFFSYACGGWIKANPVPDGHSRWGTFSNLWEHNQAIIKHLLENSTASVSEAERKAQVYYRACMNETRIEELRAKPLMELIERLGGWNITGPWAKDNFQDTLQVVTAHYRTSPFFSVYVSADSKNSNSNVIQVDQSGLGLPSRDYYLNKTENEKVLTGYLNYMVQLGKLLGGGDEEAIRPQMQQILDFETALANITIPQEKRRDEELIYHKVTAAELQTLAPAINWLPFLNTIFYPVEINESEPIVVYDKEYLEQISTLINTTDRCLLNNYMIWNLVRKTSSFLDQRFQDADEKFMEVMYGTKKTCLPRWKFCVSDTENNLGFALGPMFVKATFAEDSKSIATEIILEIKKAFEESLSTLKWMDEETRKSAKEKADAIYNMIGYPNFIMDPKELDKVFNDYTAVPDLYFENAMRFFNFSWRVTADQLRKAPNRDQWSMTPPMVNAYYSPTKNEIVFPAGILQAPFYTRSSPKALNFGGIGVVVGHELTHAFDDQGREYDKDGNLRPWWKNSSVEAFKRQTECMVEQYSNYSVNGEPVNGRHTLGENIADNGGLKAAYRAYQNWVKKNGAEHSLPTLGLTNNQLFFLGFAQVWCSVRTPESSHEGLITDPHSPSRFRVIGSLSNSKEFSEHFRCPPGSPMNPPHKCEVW
Method in brief: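 Human recombinant ECE-1a came from CHO cell membranes. Activity was measured with test compound at 1 µM and expressed as percent inhibition.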

[2] = Selectivity ratio of IC50 NEP/IC50 ECE
Method in brief: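 ECE selectivity was the ratio of IC50 against rat kidney cortex NEP 24.11 to IC50 against CHO-membrane human recombinant ECE-1a.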

[3] = target: T3, Endothelin-converting enzyme 1 (Homo sapiens, UniProt P42892); experiment: In Vitro inhibition of recombinant human endothelin converting enzyme-1
T3 sequence (P42892 whole entry): T2 sequence (whole entry)
Method in brief: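 Enzyme was human recombinant ECE-1a from membranes of CHO cells expressing it. The IC50 was determined by the assay method of earlier work.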

Structure (SMILES)	IC50 (Neprilysin)	inhibition [1]	Selectivity [2]	IC50 [3]
O=C(O)CNC(=O)[C@H](Cc1ccc2c(c1)oc1ccccc12)NCP(=O)(O)O	> 10 µM	43%		
CC(C)C[C@H](NC(=O)[C@H](CC#Cc1ccc(F)cc1F)NCP(=O)(O)O)C(=O)N[C@@H](C)C(=O)O	5.8 µM		725	
O=P(O)(O)C(CCc1cccc2ccccc12)N[C@@H](Cc1ccc(-c2ccccc2)cc1)c1nnn[nH]1 (some centres undefined)	0.005 µM		0.29	
CC(C)C[C@H](NC(=O)[C@H](CC#Cc1ccc(F)cc1F)NCP(=O)(O)O)C(=O)O	6.7 µM		131	
CC(NC(=O)[C@H](Cc1ccc2c(c1)oc1ccccc12)NCP(=O)(O)O)C(=O)O (some centres undefined)	1.64 µM	35%		
O=P(O)(O)CN[C@@H](CC#Cc1ccccc1F)c1nnn[nH]1	0.014 µM		0.1	
O=C(NCCc1ccc(-c2ccccc2)cc1)[C@H](Cc1ccc2c(c1)oc1ccccc12)NCP(=O)(O)O		5%		
O=C(NCCc1ccccc1)[C@H](Cc1ccc2c(c1)oc1ccccc12)NCP(=O)(O)O		29%		
O=C(O)[C@H](Cc1ccc2c(c1)oc1ccccc12)NC(CCc1cccc2ccccc12)P(=O)(O)O (stereo in doubt; 40a') [listing 1 of 2 here]	13.8 µM			0.024 µM
O=C(O)[C@H](Cc1ccc2c(c1)oc1ccccc12)NC(CCc1cccc2ccccc12)P(=O)(O)O (stereo in doubt; 40a') [listing 2 of 2 here]		95%	574	
O=C(O)[C@H](Cc1ccc2c(c1)oc1ccccc12)NC(CCc1cccc2ccccc12)P(=O)(O)O (stereo in doubt; 40b') [listing 1 of 2 here]				1.8 µM
O=C(O)[C@H](Cc1ccc2c(c1)oc1ccccc12)NC(CCc1cccc2ccccc12)P(=O)(O)O (stereo in doubt; 40b') [listing 2 of 2 here]		34%		
COc1cccc(CCC(N[C@@H](Cc2ccc3c(c2)oc2ccccc23)C(=O)O)P(=O)(O)O)c1OC (stereo in doubt; 40c) [listing 1 of 2 here]	24 µM			0.019 µM
COc1cccc(CCC(N[C@@H](Cc2ccc3c(c2)oc2ccccc23)C(=O)O)P(=O)(O)O)c1OC (stereo in doubt; 40c) [listing 2 of 2 here]		95%	1260	
COc1cccc(CCC(N[C@@H](Cc2ccc3c(c2)oc2ccccc23)C(=O)O)P(=O)(O)O)c1OC (stereo in doubt; 40d') [listing 1 of 2 here]	6.4 µM			0.11 µM
COc1cccc(CCC(N[C@@H](Cc2ccc3c(c2)oc2ccccc23)C(=O)O)P(=O)(O)O)c1OC (stereo in doubt; 40d') [listing 2 of 2 here]		85%	58	
COc1ccc(CCC(N[C@@H](Cc2ccc3c(c2)oc2ccccc23)C(=O)O)P(=O)(O)O)cc1OC (stereo in doubt; 40e') [listing 1 of 2 here]	> 10 µM			0.029 µM
COc1ccc(CCC(N[C@@H](Cc2ccc3c(c2)oc2ccccc23)C(=O)O)P(=O)(O)O)cc1OC (stereo in doubt; 40e') [listing 2 of 2 here]		93%	> 345	
COc1ccc(CCC(N[C@@H](Cc2ccc3c(c2)oc2ccccc23)C(=O)O)P(=O)(O)O)cc1OC (stereo in doubt; 40f ') [listing 1 of 2 here]				0.89 µM
COc1ccc(CCC(N[C@@H](Cc2ccc3c(c2)oc2ccccc23)C(=O)O)P(=O)(O)O)cc1OC (stereo in doubt; 40f ') [listing 2 of 2 here]		58%		
COc1cc(OC)c(OC)cc1CCC(N[C@@H](Cc1ccc2c(c1)oc1ccccc12)C(=O)O)P(=O)(O)O (stereo in doubt; 40i') [listing 1 of 2 here]	> 10 µM			0.04 µM
COc1cc(OC)c(OC)cc1CCC(N[C@@H](Cc1ccc2c(c1)oc1ccccc12)C(=O)O)P(=O)(O)O (stereo in doubt; 40i') [listing 2 of 2 here]		91%	> 250	

Structure (SMILES)	IC50 (Neprilysin)	inhibition [1]	Selectivity [2]	IC50 [3]
COc1cc(OC)c(OC)cc1CCC(N[C@@H](Cc1ccc2c(c1)oc1ccccc12)C(=O)O)P(=O)(O)O (stereo in doubt; 40j')		38%		
COc1ccc(CCC(N[C@@H](Cc2ccc3c(c2)oc2ccccc23)C(=O)O)P(=O)(O)O)c(OC)c1OC (stereo in doubt; 40k') [listing 1 of 2 here]	15 µM			0.035 µM
COc1ccc(CCC(N[C@@H](Cc2ccc3c(c2)oc2ccccc23)C(=O)O)P(=O)(O)O)c(OC)c1OC (stereo in doubt; 40k') [listing 2 of 2 here]		91%	428	
COc1ccc(CCC(N[C@@H](Cc2ccc3c(c2)oc2ccccc23)C(=O)O)P(=O)(O)O)c(OC)c1OC (stereo in doubt; 40l') [listing 1 of 2 here]				0.52 µM
COc1ccc(CCC(N[C@@H](Cc2ccc3c(c2)oc2ccccc23)C(=O)O)P(=O)(O)O)c(OC)c1OC (stereo in doubt; 40l') [listing 2 of 2 here]		64%		
O=C(O)[C@H](Cc1ccc2c(c1)oc1ccccc12)NC(CCc1cccc2cccnc12)P(=O)(O)O (stereo in doubt; 40m') [listing 1 of 2 here]	59 µM			0.014 µM
O=C(O)[C@H](Cc1ccc2c(c1)oc1ccccc12)NC(CCc1cccc2cccnc12)P(=O)(O)O (stereo in doubt; 40m') [listing 2 of 2 here]		94%	4210	
O=C(O)[C@H](Cc1ccc2c(c1)oc1ccccc12)NC(CCc1cccc2cccnc12)P(=O)(O)O (stereo in doubt; 40n') [listing 1 of 2 here]	48 µM			0.2 µM
O=C(O)[C@H](Cc1ccc2c(c1)oc1ccccc12)NC(CCc1cccc2cccnc12)P(=O)(O)O (stereo in doubt; 40n') [listing 2 of 2 here]		78%	240	
NCCCCC(N[C@@H](Cc1ccc2c(c1)oc1ccccc12)C(=O)O)P(=O)(O)O (stereo in doubt; 40o') [listing 1 of 2 here]	> 100 µM			0.097 µM
NCCCCC(N[C@@H](Cc1ccc2c(c1)oc1ccccc12)C(=O)O)P(=O)(O)O (stereo in doubt; 40o') [listing 2 of 2 here]		84%	> 1030	
NCCCCC(N[C@@H](Cc1ccc2c(c1)oc1ccccc12)C(=O)O)P(=O)(O)O (stereo in doubt; 40p')		19%		
NCCCC(N[C@@H](Cc1ccc2c(c1)oc1ccccc12)C(=O)O)P(=O)(O)O (stereo in doubt; 40q')		73%		
NCCCC(N[C@@H](Cc1ccc2c(c1)oc1ccccc12)C(=O)O)P(=O)(O)O (stereo in doubt; 40r')		29%		
CC(N[C@@H](Cc1ccc2c(c1)oc1ccccc12)C(=O)O)P(=O)(O)O (stereo in doubt; 40u) [listing 1 of 2 here]	28 µM			0.096 µM
CC(N[C@@H](Cc1ccc2c(c1)oc1ccccc12)C(=O)O)P(=O)(O)O (stereo in doubt; 40u) [listing 2 of 2 here]		88%	292	
CC(N[C@@H](Cc1ccc2c(c1)oc1ccccc12)C(=O)O)P(=O)(O)O (stereo in doubt; 40v) [listing 1 of 2 here]	47 µM			0.18 µM
CC(N[C@@H](Cc1ccc2c(c1)oc1ccccc12)C(=O)O)P(=O)(O)O (stereo in doubt; 40v) [listing 2 of 2 here]		81%	261	
O=P(O)(O)C(CCc1cccc2ccccc12)N[C@@H](Cc1ccc2c(c1)oc1ccccc12)c1nnn[nH]1 (stereo in doubt; 43a')		98%	81	
O=P(O)(O)C(CCc1cccc2ccccc12)N[C@@H](Cc1ccc2c(c1)oc1ccccc12)c1nnn[nH]1 (stereo in doubt; 43b')		73%	29	
CC(C)C[C@H](NP(=O)(O)O[C@@H]1O[C@@H](C)[C@H](O)[C@@H](O)[C@H]1O)C(=O)N[C@@H](Cc1c[nH]c2ccccc12)C(=O)O [PHOSPHORAMIDON]	0.03 µM			
O=C(O)CNC(=O)C(CS)Cc1ccccc1 (centres undefined) [THIORPHAN]				> 100 µM
